This note sets out measurements from ChEMBL document CHEMBL1134841, “Antimalarial alkoxylated and hydroxylated chalcones [corrected]: structure-activity relationship analysis” (J Med Chem, 2001).

One test has as its system Plasmodium falciparum. The test can be described thus: Inhibition of [3H]hypoxanthine incorporation in Plasmodium falciparum K1. Format: functional, organism-based. The note with it: Plasmodium falciparum, 48 h. The method in brief:
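K1 (chloroquine-resistant) parasites cultured in RPMI-1640 with 5% sodium bicarbonate and 10% type O human serum. DMSO stocks were serially diluted 10-fold in medium, covering a 10^6-fold range. Infected erythrocytes at 1–2% parasitemia and 1.5% hematocrit were incubated at 37 °C in a candle jar for 24 h. [3H]hypoxanthine was then added for a further 24 h, cells harvested and scintillation counted. IC50 from nonlinear logistic fit versus untreated control.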

Test [1] deals with Mus musculus. The test can be described thus: Ratio of average life span of compound-treated mice (100 mg/kg, ip, 3 days) to that of mice treated with 4''-butoxy-2,4-dimethoxychalcone (comp.41). The class given is functional. The method in brief: (§1)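 Swiss albino mice (male, 4 weeks, ~25 g) inoculated ip with 10^7 P. berghei ANKA parasitized erythrocytes (day 0). Test compound 100 mg/kg/day ip in DMSO, days 1–3, three mice per compound. Control infected groups: DMSO or 4'-butoxy-2,4-dimethoxychalcone (100 mg/kg in DMSO, ip, days 1–3), or chloroquine (52 mg/kg ip in 0.5% Tween buffer pH 7.4, day 1). Survival followed; ratio of mean life spans.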

Test [2] has as its system Mus musculus. As to the kind of experiment: Ratio of average life span of compound-treated mice (100 mg/kg, ip, 3 days) to that of mice receiving DMSO (T/C-untreated). Format: functional. The method, boiled down: as §1
Test [3] in a line: Ratio of average life span of compound-treated mice (100 mg/kg, ip, 3 days) to that of mice treated with chloroquine (T/C-CQ). Format: functional. The method in brief:
as §1

Consider `CN(C)c1ccc(/C=C/C(=O)c2ccc(O)cc2)cc1`, for which the concentration for half-maximal inhibition (IC50) with Plasmodium falciparum was 17.7 µM. The “T/C 41” value in the test on Mus musculus [1] amounted to 0.99. In addition, in the test with Mus musculus [2], the T/C untreated came to 0.94. Also, the T/C-CQ in test [3] stood at 0.47.

`O=C(/C=C/c1ccccn1)c1ccc(O)cc1` came in with an IC50 in the test on Plasmodium falciparum of 16.3 µM. In the test on Mus musculus [1], the “T/C 41” value worked out at 1.03. Moreover, the T/C untreated in the test with Mus musculus [2] is given as 0.99. For the same compound, in test [3], the T/C-CQ was found to be 0.49.

`CCc1ccc(/C=C/C(=O)c2ccc(OC)cc2OC)cc1`: the IC50 in the test with Plasmodium falciparum is 2.4 µM. Also, in the test on Mus musculus [1], the “T/C 41” value was 2.33. The T/C untreated in the test with Mus musculus [2] turned out to be 2.33. Besides, the T/C-CQ in test [3] came to 1.18.

Compound `O=C(/C=C/c1ccc(Cl)c(Cl)c1)c1ccc(O)cc1` gave a half-inhibitory concentration (IC50) in the test on Plasmodium falciparum of 18.4 µM. Further, in the test with Mus musculus [1], the “T/C 41” value was determined as 0.81. The T/C untreated in the test with Mus musculus [2] was 1.28. Further, in test [3], the T/C-CQ amounted to 0.71.

For the compound `O=C(/C=C/c1ccccn1)c1ccc(O)cc1O`, 19.7 µM corresponded to half-maximal inhibition with Plasmodium falciparum (IC50). In the test with Mus musculus [1], the “T/C 41” value is listed as 0.93. For the same compound, the T/C untreated in the test with Mus musculus [2] turned out to be 1.47. For the same compound, the T/C-CQ in test [3] was determined as 0.81.

`O=C(/C=C/c1ccc(Cl)cc1Cl)c1ccc(O)cc1O` gave a half-inhibitory concentration (IC50) in the test on Plasmodium falciparum of 68.5 µM. Further, the “T/C 41” value in the test with Mus musculus [1] is recorded as 1.36. Besides, in the test on Mus musculus [2], the T/C untreated was found to be 1.32. The T/C-CQ in test [3] stood at 0.94.

In turn, `COc1ccc(C(=O)/C=C/c2cnc3ccccc3c2)cc1` showed a half-inhibitory concentration (IC50) in the test on Plasmodium falciparum of 4.8 µM. Moreover, in the test with Mus musculus [1], the “T/C 41” value turned out to be 1.03. The T/C untreated in the test on Mus musculus [2] came out at 0.98. The T/C-CQ in test [3] is 0.49.

In the test with Plasmodium falciparum, `O=C(/C=C/c1ccc2ccccc2c1)c1ccc(O)cc1O` came in with an IC50 of 20 µM. Besides, the “T/C 41” value in the test with Mus musculus [1] is recorded as 1.2. In addition, in the test with Mus musculus [2], the T/C untreated is listed as 1.91. For the same compound, the T/C-CQ in test [3] was found to be 1.05.

With `COc1ccc(C(=O)/C=C/c2cnc3ccccc3c2)c(OC)c1OC`, inhibition in the test on Plasmodium falciparum was half-maximal at 2 µM (IC50). Also, the “T/C 41” value in the test on Mus musculus [1] was 1.91. Moreover, the T/C untreated in the test on Mus musculus [2] is 1.91. Besides, the T/C-CQ in test [3] is on record as 0.96.

As to `COc1ccc(/C=C/C(=O)c2ccc(OC)cc2OC)c(OC)c1`, the 50% inhibitory concentration (IC50) in the test on Plasmodium falciparum is 2.1 µM. The “T/C 41” value in the test on Mus musculus [1] is 0.98. In addition, the T/C untreated in the test with Mus musculus [2] was 0.98. In test [3], the T/C-CQ is 0.5.

Compound `COc1ccc(C(=O)/C=C/c2ccc(Cl)c(Cl)c2)c(OC)c1OC` had an IC50 in the test with Plasmodium falciparum of 14.5 µM. Moreover, the “T/C 41” value in the test on Mus musculus [1] came to 1.53. In addition, the T/C untreated with Mus musculus [2] is listed as 1.47. For the same compound, the T/C-CQ in test [3] turned out to be 0.8.

As to `COc1ccc(C(=O)/C=C/c2ccc(C(F)(F)F)cc2)c(OC)c1OC`, the half-inhibitory concentration (IC50) in the test with Plasmodium falciparum was 3 µM. Further, the “T/C 41” value in the test on Mus musculus [1] amounted to 1.46. The T/C untreated with Mus musculus [2] was 1.46. Besides, the T/C-CQ in test [3] came out at 0.74.

One may read the IC50 as the concentration that gives 50% inhibition.
